# In the library only some 2.7% were active in any assay of this set; here they are far more common.
# OX1R antag-1: OX1R (HCRTR1) antagonists, primary screen, fluorescence, CHO/OX1R cells, Fluo-8 calcium, orexin A. Fluo-8 calcium fluorescence. inhibition, % at 5 µM. 330,000 compounds, 0.43% hits;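 active means inhibition above its plate's threshold, mean inhibition of all tested compounds on the plate plus 3 SD, cut at about 37% in these data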;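 further: 0% = orexin A challenge wells and 100% = SB-334867-A antagonist wells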
# Target sequence (O43613 whole entry, looked up): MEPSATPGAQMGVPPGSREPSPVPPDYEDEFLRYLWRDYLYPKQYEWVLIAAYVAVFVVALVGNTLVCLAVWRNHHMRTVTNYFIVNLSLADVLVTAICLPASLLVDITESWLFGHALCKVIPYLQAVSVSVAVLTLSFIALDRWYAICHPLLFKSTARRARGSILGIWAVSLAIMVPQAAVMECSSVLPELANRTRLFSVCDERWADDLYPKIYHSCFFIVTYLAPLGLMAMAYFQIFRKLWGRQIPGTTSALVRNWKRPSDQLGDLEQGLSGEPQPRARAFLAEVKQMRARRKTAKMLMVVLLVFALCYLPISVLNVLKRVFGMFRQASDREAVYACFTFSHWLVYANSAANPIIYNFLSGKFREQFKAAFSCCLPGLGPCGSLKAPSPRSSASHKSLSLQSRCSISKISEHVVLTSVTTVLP
# OX1R antag-2: antagonists of human orexin 1 receptor (OX1R); 330,000 compounds, 1.8% hits; Orexin/Hypocretin receptor type 1 (Homo sapiens), O43613; AID 485270, 2010; OX1R-expressing cells, FRET antagonist read-out; inhibition, % at 6.6 µM; in the data active means inhibition mostly above about 38%, no sharp cut-off; inactive means mostly below about 40%;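 further: 0% = agonist challenge alone and 100% = reference antagonist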
# OXTR agonist: human OXTR agonists, primary screen, fluorescence, CHO-OTR cells, Fluo-8 calcium. Oxytocin receptor (Homo sapiens), P30559. Fluo-8 calcium fluorescence; normalized: DMSO 0%, oxytocin 100%. activation, % at 3 µM. 320,000 compounds, 0.32% hits;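 active means activation above the mean of all tested compounds plus 3 SD, cutoff set per screening run, cut at about 20% in these data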;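 further: peak over basal fluorescence ratio from a 100 s FLIPR kinetic read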
# V1aR counter: agonists of human V1a receptor, primary screen, counter-screen for OXTR agonist project, fluorescence, CHO-V1R cells. Vasopressin V1a receptor (Homo sapiens), P37288. Fluo-8 calcium fluorescence, agonist mode; 0% DMSO, 100% 3 nM vasopressin. activation, % at 3 µM. 320,000 compounds, 0.25% hits;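 active means activation above the mean activation of all tested compounds plus 3 SD, per screening run, cut at about 20% in these data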;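 further: signal is peak over basal fluorescence ratio across a 100 second FLIPR read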
# CHO parental Ca: ATP-evoked calcium signal inhibitors, parental CHO, primary screen, counter-screen for OX1R antagonist project, cell-based, fluorescence, Fluo-8 calcium dye; inhibition, % at 5.6 µM; parental CHO-K1, ATP-induced calcium, Fluo-8 fluorescence; 330,000 compounds, 0.63% hits;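 active means inhibition above that plate's mean sample inhibition plus 3 SD, cut at about 26% in these data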;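 further: 0% = ATP-challenged DMSO wells and 100% = DMSO wells without ATP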
#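 Assay system – parental CHO cells · Reagent – ATP stimulus · Detection – intracellular calcium via Fluo-8 no-wash fluorescent dye · Evaluation – percent inhibition of ATP-evoked calcium rise, normalized to controls · Controls – ATP wells versus no-ATP DMSO wells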
# OXTR potentiator: human OXTR potentiators, primary screen, fluorescence, CHO-OTR cells, Fluo-8 calcium; Oxytocin receptor (Homo sapiens), P30559; Fluo-8 calcium fluorescence, potentiator mode; 0% = oxytocin EC15, 100% = EC100; activation, % at 3 µM; 320,000 compounds, 0.061% hits;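 active means activation above that plate's cutoff, the mean activation of tested compounds plus 3 SD, cut at about 6.6% in these data, passing the limit was not always enough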;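 further: 100% uses oxytocin at 75 nM as the full agonist control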
#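 System: human OTR in CHO cells; Also added: sub-maximal oxytocin, roughly EC15; Timing: compound 6 min at room temperature before oxytocin, 100 s read; Technique: Fluo-8 intracellular calcium fluorescence, ex 470-495, em 515-575 nm; Controls: oxytocin EC15 low and EC100 high; Replication: singlicate.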
# An asterisk follows results filed as active; nt = no result shown.
SMILES,OX1R antag-1,OX1R antag-2,OXTR agonist,V1aR counter,CHO parental Ca,OXTR potentiator
O=C1C(Nc2ccccc2)=C/C(=N/S(=O)(=O)c2cccs2)c2ccccc21,-21,40,-3,-2,-23,-2
CC(C)CN(C(=O)COC(=O)c1ccccn1)c1c(N)n(Cc2ccccc2)c(=O)[nH]c1=O,2,13,1,-1,-9,-3
CC1=C(Nc2ccc(C(=O)O)cc2)C(=O)c2ccccc2C1=O,-14,44*,1,1,-2,-5
CCN(CC)S(=O)(=O)c1cccc(C(=O)N/N=C/c2ccc([N+](=O)[O-])o2)c1,-16,73*,1,1,-5,-5
CN(C)C(=O)c1ccc(NC(=O)CSc2nnc(-c3cccs3)n2N)cc1,-2,7,0,0,5,-9
COc1ccc(OC)c2sc(N3CCN(C(=O)c4ccc([N+](=O)[O-])s4)CC3)nc12,1,46*,-1,0,4,-6
Cc1ccc(S(=O)(=O)/N=C2/NC(=O)/C(=C\c3ccccc3)S2)cc1,4,33*,-1,0,10,0
Cc1ccc(NC(=O)/C=C/c2cccc(C(F)(F)F)c2)cc1,-21,13,-1,2,-6,-7
CC1=CC(C)(C)Nc2ccc(OC(=O)c3cccnc3)cc21,-6,16,0,-1,-12,0
CCCCCCCc1nc2sc3c(c2c(=O)n1N)CC(C)(C)OC3,-8,13,1,0,-8,0
Clc1ccccc1CSc1nnc(-c2ccccn2)n1Cc1ccco1,24,57*,4,3,-24,-20
Cc1cc(NC(=O)c2ccc(Cl)c(S(=O)(=O)N3CCCCC3)c2)no1,-12,-1,2,6,-6,-10
COc1cc(NC(=O)COc2cc(O)c3c(c2)OC(C)(C)CC3=O)cc(OC)c1OC,30,71*,17,10,82*,-7
Cc1ccc(-n2c(CCc3ccccc3)n[nH]c2=S)cc1C,-19,-3,-2,0,-9,-6
O=C(Nc1ccccc1F)C1CCCN1S(=O)(=O)c1ccc(Cl)cc1 (stereo unspecified),27,46*,-2,0,-17,1
COc1ccccc1N=Nc1nc(-c2ccccc2)c(-c2ccccc2)[nH]1,0,66*,-2,0,26,-2
O=C(C1CCCN1S(=O)(=O)c1cccc2cccnc12)N1CCc2ccccc21 (stereo unspecified),-6,47*,0,1,-2,-4
CCN(CC)c1ccc([N+](=O)[O-])cc1C(=O)N1CCOCC1,-6,65,0,2,1,-1
O=C(CCC(=O)c1ccc(F)cc1)Nc1cccc(Br)c1,6,-4,-2,2,38*,-14
CC(OC(=O)Cc1n[nH]c(=O)c2ccccc12)C(=O)Nc1ccc(F)cc1 (stereo unspecified),-11,24,0,-1,2,-4
COc1ccc(N(CC(=O)NCc2ccc(C)cc2)S(=O)(=O)c2ccccc2[N+](=O)[O-])c(OC)c1,8,45,-1,2,-10,-12
O=C(O)c1ccccc1C(=O)c1ccc(N2CCCC2)c([N+](=O)[O-])c1,-25,21,1,1,-1,0
COc1cc(/C=C(/C#N)C(=O)Nc2ccccc2)c(Br)cc1OCc1ccc(C(=O)O)cc1,65*,23,2,3,59*,-4
CCCCOc1ccc(OCCSc2nc3ccccc3n2CC(=O)O)cc1,8,16,-1,1,-9,-10
Cc1ccc(N2CCN(S(=O)(=O)c3nnc(NC(=O)c4ccccc4)s3)CC2)cc1,-20,17,0,1,-4,-6
COc1ccc2oc(C(=O)OCC(=O)/C(C#N)=C(\C)N)c(C)c2c1,-13,25,3,0,7,-9

# High-throughput results (PubChem)
